Compound activity deposited in PubChem by several laboratories.
Sampled rows, rich in hits. Any-hit rate of the full collection: about 5.8%.
p47phox inh – p47phox/p22phox peptide binding inhibitors, primary screen, biochemical, uHTS, NADPH oxidase regulatory subunit. inhibition, % at 24.7 µM. Neutrophil cytosol factor 1 (Homo sapiens), P14598. fluorescence polarization, 2 h. 0.53% of 220,000 active;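 active means inhibition above about 30%, limit read from the data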;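 further: 0% = p47phox with labelled peptide and 100% = labelled peptide alone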
14-3-3 Bad inh – inhibitors of 14-3-3 zeta/Bad binding, primary screen, biochemical, TR-FRET, bovine 14-3-3 zeta. 14-3-3 protein zeta/delta (Bos taurus), P63103. TR-FRET 14-3-3zeta/Dy647-pBad peptide displacement, 1 h. inhibition, % at 21.7 µM. 0.71% of 220,000 active;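 active means inhibition above about 70%, limit read from the data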;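 further: 0% = full 14-3-3 plus peptide FRET controls and 100% = background without 14-3-3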
Target sequence (P63103 whole entry, looked up): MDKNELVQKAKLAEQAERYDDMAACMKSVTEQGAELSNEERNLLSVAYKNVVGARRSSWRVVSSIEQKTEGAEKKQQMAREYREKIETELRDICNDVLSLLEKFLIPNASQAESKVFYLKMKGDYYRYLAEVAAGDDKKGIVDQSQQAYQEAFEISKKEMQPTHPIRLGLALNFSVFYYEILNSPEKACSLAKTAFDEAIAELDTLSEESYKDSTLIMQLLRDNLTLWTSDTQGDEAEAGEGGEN
WT yeast gro inh – growth inhibition of WT strain, primary screen, mitochondrial fusion inhibitor project, WT and mutant strains, chemical genetic | mitochondrial fusion phenotypic screen | inhibition, % at 10 µM | 2.1% of 190,000 active | AID 1362, 2008; in the data active means inhibition above about 58%; tested in S. cerevisiae
ROMK primary – ROMK potassium channel modulators, primary screen, cell-based, thallium flux, MLSMR library. ATP-sensitive inward rectifier potassium channel 1 (Homo sapiens), P48048. Tet-inducible ROMK, thallium flux fluorescence; actives lie on both sides. B-score at 10 µM. 2% of 130,000 active. AID 1918, 2009;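 active means signal ratio slope over the read window, or its plate-corrected B-score, at least 3 SD from the plate mean, either direction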;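 further: B-score of the F/F0 ratio slope over 7 to 12 s after thallium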
Cl transport mod – KCC2 cotransporter modulators, thallium flux, primary screen, cell-based, HEK293 KCC2, FluoZin-2 fluorescence, MLSMR. KCC2 cells, thallium flux FluoZin-2 fluorescence. AID 1456, 2008. B-score of Tl+ flux slope (higher = more flux/activation; lower = inhibition) at 10 µM. 2.2% of 190,000 active;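 active means thallium flux slope and its plate-corrected score both differing from the plate sample mean at a set confidence after two filtering rounds, in either direction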;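 further: slope of fluorescence scaled to starting intensity during 10 to 20 s after thallium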
RBBP9 inh – human RBBP9 inhibitors, primary screen, biochemical, fluorescence polarization, FP-Rh probe, HTS | AID 1515, 2009 | 0.2% of 220,000 active | Serine hydrolase RBBP9 (Homo sapiens), O75884 | recombinant RBBP9 | inhibition, % at 7.94 µM;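 active means inhibition above the campaign mean of all tested compounds plus 3 SD, cut at about 14% in these data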;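 further: plate controls were DMSO wells with RBBP9 for no effect and wells lacking RBBP9 protein for full effect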
Target sequence (O75884 whole entry, looked up): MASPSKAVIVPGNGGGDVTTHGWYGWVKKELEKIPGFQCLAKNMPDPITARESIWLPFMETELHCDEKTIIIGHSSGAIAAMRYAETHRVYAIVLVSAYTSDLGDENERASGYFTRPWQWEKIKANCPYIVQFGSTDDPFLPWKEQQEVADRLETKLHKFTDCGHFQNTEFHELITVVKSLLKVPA
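Measured by: FP readout at 525/598 nm; material: recombinant human RBBP9; also added: Serine-hydrolase probe FP-Rh, 375 nM pre-mixing; medium: Tris buffer pH 8.0, NaCl, Pluronic; replication: one well per compound; doses: one concentration, 7.94 µM nominal, 0.794% DMSO; timing: preincubation 30 min plus labeling 45 min at 25 °C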
KCC2 sec1 – KCC2 modulators in sodium-free buffer, confirmation, cell-based, HEK293 KCC2, thallium flux, secondary assay; 15% of 3,700 active; shares compounds with Cl transport mod; normalised thallium flux (F/F0 slope) at 10 µM; FluoZin2 fluorescence; hits give high values; AID 1713, 2009;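 active means thallium flux slope above the same plate's solvent-only control mean plus 3 SD; inconclusive means the two replicate wells disagree; inactive means no significant difference from solvent-only control wells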
KCC2 bumet counter – thallium flux persisting under bumetanide in KCC2 cells, confirmation, counter-screen for KCC2 modulator project, cell-based, HEK293 KCC2, FluoZin2, secondary assay 3; HEK293-KCC2 + bumetanide/ouabain; hits give high values; normalized thallium flux at 10 µM; 49% of 3,700 active; shares compounds with Cl transport mod; AID 1714, 2009;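 active means thallium entry rate above the same plate's blocked-transporter control wells by more than 3 SD; inconclusive means the two repeat wells disagree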;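 further: raw slope of fluorescence over initial fluorescence between 10 and 20 s after thallium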
KCC2 sec2 – KCC2 modulators without ouabain present, confirmation, cell-based, HEK293 KCC2, thallium flux, FluoZin2, secondary assay 2; shares compounds with Cl transport mod; thallium flux FluoZin2 fluorescence; actives lie on both sides; F/F0 rise rate, 10–20 s post-thallium; normalized thallium flux at 10 µM; 23% of 3,700 active; AID 1715, 2009;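 active means thallium flux slope more than 3 SD above or below the plate's solvent-only control mean, mostly below; inconclusive means the two repeat wells disagreed; inactive means no significant shift from solvent-only controls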;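 further: raw slope with 0.1% DMSO as baseline and bumetanide as block control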
HEK293 Tl flux – thallium flux modulation in parental HEK cells, confirmation, counter-screen for KCC2 modulator project, cell-based, counterscreen 1; shares compounds with Cl transport mod; HEK293 parental cells, thallium flux FluoZin2, ouabain; baseline-ratio fluorescence slope, 10–20 s after thallium; thallium flux rate (normalised fluorescence) at 10 µM; 46% of 3,700 active; AID 1716, 2009;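 active means thallium flux rate significantly above the same plate's solvent-only control wells, beyond their mean plus 3 SD; inconclusive means the two replicate wells gave conflicting results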
KCC2 ouabain – KCC2 inhibitors and activators, ouabain retest, confirmation, HEK-KCC2 cells; shares compounds with Cl transport mod; 48% of 3,700 active; HEK293-KCC2, thallium flux FluoZin2 fluorescence; bidirectional: low = inhibitor, high = activator; raw Tl+ flux slope (below DMSO = inhibition, above = activation) at 10 µM;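 active means thallium flux slope beyond 3 SD from same-plate DMSO control mean in most replicates, usually higher, sometimes lower; inconclusive means repeat tests gave conflicting results; inactive means no significant difference from controls in most replicates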;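 further: slope of initial-normalized fluorescence between seconds 10 and 20 after thallium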
HEK counter2 – native HEK Tl+ uptake effects, second counter-screen – HEK cells, counterscreen 2, counter-screen for KCC2 modulator project, confirmation | HEK293 parental, thallium flux FluoZin-2 fluorescence slope | thallium flux slope at 10 µM | shares compounds with Cl transport mod | AID 1718, 2009 | 33% of 3,700 active;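 active means thallium flux slope above the same plate's solvent-control mean plus 3 SD in both duplicate wells; inconclusive means duplicate wells that disagreed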;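 further: run without ouabain in cells lacking the KCC2 cotransporter; slope of fluorescence scaled to its starting value between 10 and 20 s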
* = called active by the depositor; ? = inconclusive; . = no result given.

SMILES	p47phox inh	14-3-3 Bad inh	WT yeast gro inh	ROMK primary	Cl transport mod	RBBP9 inh	KCC2 sec1	KCC2 bumet counter	KCC2 sec2	HEK293 Tl flux	KCC2 ouabain	HEK counter2
O=C1CCN(S(=O)(=O)c2ccccc2)N1	-11.0	-6.2	5.0	.	-5.61*	-1.2	0.00897	0.00678	0.029	0.00745	0.0662	0.00976
CCCn1c(SCN2C(=O)c3ccccc3C2=O)nc2cc(Cl)ccc2c1=O	-3.7	-1.8	8.6	1.38	106*	-1.7	0.0379*	0.171*	0.0534*	0.0915*	0.0838*	0.0462*
CCOC(=O)c1nc(C)nc(Sc2n[nH]c(-c3cc(C(F)(F)F)cc(C(F)(F)F)c3)n2)c1C	-8.6	-5.8	.	-2.57	-3.58*	-4.9	0.00851	0.00605	0.0345	?	0.0169*	0.0112
COC(=O)c1ccccc1NC(=O)c1cc2sccc2n1C	-22.5	-10.5	5.3	-0.662	8.3*	-4.0	0.0161	0.00477	0.0294	0.00788	0.0169	0.0107
CC1=CC(C)(C)NC(=S)N1c1cccc2cc(S(=O)(=O)O)ccc12	-3.5	4.8	.	.	0.95	-8.7	.	.	.	.	.	.
Cc1cccc(C)c1NC(=S)N1CCCN(Cc2ccc(F)cc2)C1	0.3	-16.4	-10.2	.	-0.339	0.1	.	.	.	.	.	.
Cc1onc(-c2c(Cl)cccc2Cl)c1C(=O)N1CCN(c2ccccc2)CC1	-2.0	-3.8	24.8	0.977	-0.439	-5.8	.	.	.	.	.	.
Cc1cnc(NC(=O)COc2cccc3c2OC(C)(C)C3)s1	-117.8	-5.0	6.5	.	.	-0.4	0.00847	0.00715	0.0294	0.00703	?	0.00974
Cc1cccc(N2C(=O)CS/C2=N\NC(=O)c2ccc(Br)cc2)c1C	2.0	-7.0	12.9	.	7.93*	1.6	0.00604	0.0348*	0.0363	0.0229*	0.0343*	0.0238*
C#CCOCCOCCOCCNc1nc(N2CCN(C(=O)[C@H](CCC(=O)O)n3cc(C(N)CC(C)C)nn3)CC2)nc(N2CCN(C(=O)[C@H](Cc3ccc(O)cc3)n3cc(C(N)[C@H](C)CC)nn3)CC2)n1 (stereo partly drawn)	.	45.7	-36.7	.	0.827	3.9	.	.	.	.	.	.
Cn1cccc1-c1nc2ccccc2[nH]1	-1.0	2.2	.	0.234	-0.125	-4.3	.	.	.	.	.	.
Cc1ccc(-n2c(SCC(=O)N/N=C/c3c(C)nn(-c4ccccc4)c3C)nc3ccccc3c2=O)cc1	18.9	18.6	4.1	.	-0.174	-6.3	.	.	.	.	.	.
Clc1ccc(-c2csc3ncnc(Cl)c23)cc1	-4.8	0.3	18.0	.	0.31	-8.8	.	.	.	.	.	.
COc1ccc([C@@H]2Sc3ccccc3N(CCN(C)C)C(=O)[C@@H]2OC(C)=O)cc1	-5.9	0.0	-10.7	-0.433	4.44*	-8.7	0.00652	0.00452	0.0295	0.00788	0.0188	0.0106
CCc1ccc(NC(=S)NC(=O)c2c(-c3ccccc3Cl)noc2C)cc1	-10.6	0.3	.	-0.828	16.4*	-10.9	0.00547	0.0271*	0.0403*	0.0277*	0.0318*	0.0171*
O=C(CSc1nncs1)NCc1ccc(F)cc1	1.3	-9.0	-5.8	-0.0056	0.78	1.3	.	.	.	.	.	.
CC1(C)CC1C(=O)Nc1ccc([N+](=O)[O-])cc1Br (stereo not drawn)	-13.6	7.9	23.9	-0.502	0.893	-0.7	.	.	.	.	.	.
Cc1sc2nc(SCC(=O)OC(C)C)n(C)c(=O)c2c1C	-12.0	-7.1	6.9	0.177	.	-6.9	0.00768	0.0143*	0.0352	0.0151*	0.0258*	0.018*
Cc1ccc(F)c(NC(=O)c2ccc(Cn3cc(Cl)cn3)cc2)c1	9.8	-1.5	3.1	0.217	-1.18	-8.2	.	.	.	.	.	.
Cc1cc(CN(C)C(=O)c2cc(COc3ccc(F)cc3Cl)on2)n[nH]1	0.6	-9.6	-8.8	-0.2	-4.7*	1.3	0.00605*	?	?	0.00832	0.0241	0.0107
O=C(Nc1nc2c(F)cc(F)cc2s1)c1ccccn1	-27.1	-14.1	41.4	0.794	23.2*	-2.2	0.0201*	0.105*	0.0306	0.0391*	0.076*	0.015*
Cc1ccc(C2CC2c2n[nH]c(=S)n2-c2cccc(Cl)c2)cc1 (stereo not drawn)	-3.1	5.7	33.8	.	5.64*	-3.6	0.0077	0.0272*	0.0299	0.011*	?	0.00992
CC(C)(C)c1ccc(/C=N/NC(=S)Nc2cccnc2)cc1	0.9	-14.6	60.4*	1.83	12.1*	-6.5	0.0104	0.0316*	0.0301	0.012*	?	0.0108*
N#Cc1c(SCC(=O)O)nc(N2CCCCC2)c2c1CCCC2	-32.1	8.4	2.3	0.0231	-3.17*	-7.7	0.0116	0.00622	0.033	0.00645	0.0204	0.0105
